Experimental data as given in ChEMBL document CHEMBL1152649, “Synthesis, cytotoxicity and human telomerase inhibition activities of a series of 1,2-heteroannelated anthraquinones and anthra[1,2-d]imidazole-6,11-dione homologues” (2009).

Assays:
Assay type in all cases: functional
RXF 393 [1] = assay: Antiproliferative activity against human RXF393 cells assessed as cell growth at 10 uM; settings: read-out: Activity
Method in brief: (§1)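 NCI 60 cell line panel, single-dose screen (10^-5 M) run by the developmental therapeutics program protocol. Results are given as growth percent of treated cells relative to untreated control cells for each line.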

BT-549 = assay: Growth inhibition of human BT549 cells
Method in brief: (§2)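 NCI 60 cancer cell line screen run per the Developmental Therapeutics Program protocol. Dose–response curves were plotted against log10 drug concentration for each cell line within its subpanel, and mean graph midpoint values were calculated.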

LOX IMVI [2] = assay: Growth inhibition of human LOXIMVI cells; method in brief: as §2
HCT-116 [3] = assay: Growth inhibition of human HCT116 cells; method in brief: as §2
UACC-257 = assay: Antiproliferative activity against human UACC257 cells assessed as cell growth at 10 uM; settings: read-out: Activity
Method in brief: (§3)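 NCI 60 cell line panel, single dose (10^-5 M), run per the Developmental Therapeutics Program protocol (one dose mean graph). Each result is the growth percentage of treated cells relative to untreated control cells.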

[4] = Growth inhibition of human […] cells
Method in brief: (§4)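 Assayed in the NCI 60 human cancer cell line panel under the Developmental Therapeutics Program protocol. For each line, dose–response curves were plotted against log10 drug concentration. In the one-dose screen at 10^-5 M, growth was given as percent of untreated control cells, and mean graph midpoint values were averaged.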

SK-OV-3 = assay: Growth inhibition of human SKOV3 cells; method in brief: as §4
UO-31 = assay: Growth inhibition of human UO31 cells; method in brief: as §4
SN12C = assay: Antiproliferative activity against human SN12C cells assessed as cell growth at 10 uM; settings: read-out: Activity; method in brief: as §1
HOP-62 = assay: Growth inhibition of human HOP62 cells; method in brief: as §2
CAKI-1 [5] = assay: Growth inhibition of human Caki1 cells; method in brief: as §2
NCI-H522 [6] = assay: Antiproliferative activity against human NCI-H522 cells assessed as cell growth at 10 uM; settings: read-out: Activity; method in brief: as §1
EKVX = assay: Growth inhibition of human EKVX cells; method in brief: as §2
T47D = assay: Antiproliferative activity against human T47D cells assessed as cell growth at 10 uM; settings: read-out: Activity; method in brief: as §3
NCI-H522 [7] = assay: Growth inhibition of human NCI-H522 cells; method in brief: as §2
HL-60(TB) = assay: Antiproliferative activity against human HL-60(TB) cells assessed as cell growth at 10 uM; settings: read-out: Activity
Method in brief: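 NCI Developmental Therapeutics Program 60-cell-line one-dose screen at 10^-5 M. Readout is growth percentage of treated cells relative to untreated control cells.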

SF-539 = assay: Growth inhibition of human SF539 cells; method in brief: as §4
786-0 = assay: Growth inhibition of human 786-0 cells; method in brief: as §2
A498 = assay: Antiproliferative activity against human A498 cells assessed as cell growth at 10 uM; settings: read-out: Activity; method in brief: as §1
[8] = Cytotoxicity against human H1299 cells at 100 uM after 48 hrs by MTT assay; settings: NCI-H1299, 48 h
Method in brief: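 H1299 non-small cell lung cancer cells were grown in RPMI 1640 with 10% FBS, penicillin and streptomycin at 37 °C under 5% CO2. About 2 × 10³ cells per well were seeded and left 24 h. Compounds were dissolved fresh in DMSO, diluted into complete medium and applied for 48 h. MTT was then added for 4 h at 37 °C, followed by lysis buffer (20% SDS, 50% DMF) for 16 h, and absorbance was read at 550 nm.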

LOX IMVI [9] = assay: Antiproliferative activity against human LOXIMVI cells assessed as cell growth at 10 uM; settings: read-out: Activity; method in brief: as §1
U-251 = assay: Growth inhibition of human U251 cells; method in brief: as §4
RXF 393 [10] = assay: Growth inhibition of human RXF393 cells; method in brief: as §4
KM12 = assay: Growth inhibition of human KM12 cells; method in brief: as §2
PC-3 = assay: Growth inhibition of human PC3 cells; method in brief: as §4
A549 = assay: Antiproliferative activity against human A549 cells assessed as cell growth at 10 uM; settings: read-out: Activity; method in brief: as §1
SR = assay: Antiproliferative activity against human SR cells assessed as cell growth at 10 uM; settings: read-out: Activity; method in brief: as §3
HCT-116 [11] = assay: Antiproliferative activity against human HCT116 cells assessed as cell growth at 10 uM; settings: read-out: Activity; method in brief: as §1
SF-268 = assay: Antiproliferative activity against human SF268 cells assessed as cell growth at 10 uM; settings: read-out: Activity; method in brief: as §1
Malme-3M = assay: Antiproliferative activity against human MALME-3M cells assessed as cell growth at 10 uM; settings: read-out: Activity; method in brief: as §1
OVCAR-4 = assay: Growth inhibition of human OVCAR4 cells; method in brief: as §2
HOP-92 = assay: Growth inhibition of human HOP92 cells; method in brief: as §2
ACHN [12] = assay: Antiproliferative activity against human ACHN cells assessed as cell growth at 10 uM; settings: read-out: Activity; method in brief: as §1
OVCAR-3 = assay: Growth inhibition of human OVCAR-3 cells; method in brief: as §2
[13] = Growth inhibition of human Hs 578T cells; method in brief: as §2
OVCAR-8 = assay: Antiproliferative activity against human OVCAR8 cells assessed as cell growth at 10 uM; settings: read-out: Activity; method in brief: as §1
SK-MEL-5 = assay: Antiproliferative activity against human SK-MEL-5 cells assessed as cell growth at 10 uM; settings: read-out: Activity; method in brief: as §1
TK-10 = assay: Growth inhibition of human TK10 cells; method in brief: as §4
ACHN [14] = assay: Growth inhibition of human ACHN cells; method in brief: as §2
CAKI-1 [15] = assay: Antiproliferative activity against human Caki1 cells assessed as cell growth at 10 uM; settings: read-out: Activity; method in brief: as §1
[16] = read-out: LC50 (the source's name)

With O=C1c2ccccc2C(=O)c2c1ccc1nccnc21 the growth at 10 µM (RXF 393 [1]) was 105%, the GI50 (BT-549) was 12.2 µM and the LC50 (BT-549) was greater than 100 µM. It also gave a TGI (BT-549) of 93.5 µM, a GI50 (LOX IMVI [2]) of 4.2 µM and a TGI (LOX IMVI [2]) of 38.9 µM. The CC50 (LOX IMVI [2]; [16]) was greater than 100 µM, the GI50 (HCT-116 [3]) was 12.3 µM and the TGI (HCT-116 [3]) was greater than 100 µM. For the same compound, the CC50 (HCT-116 [3]; [16]) was greater than 100 µM, the growth at 10 µM (UACC-257) was 91.1% and the GI50 [4] was 1.61 µM. It also gave a TGI [4] greater than 100 µM, a CC50 [4, 16] greater than 100 µM and a GI50 (SK-OV-3) of 6.95 µM. The TGI (SK-OV-3) was greater than 100 µM, the CC50 (SK-OV-3; [16]) was greater than 100 µM and the GI50 (UO-31) was 3.02 µM. The TGI (UO-31) was 85.9 µM, the CC50 (UO-31; [16]) was greater than 100 µM and the growth at 10 µM (SN12C) was 64.7%. The GI50 (HOP-62) was 5.64 µM, the TGI (HOP-62) was greater than 100 µM and the CC50 (HOP-62; [16]) was greater than 100 µM. The GI50 (CAKI-1 [5]) was 5.83 µM, the TGI (CAKI-1 [5]) was greater than 100 µM and the CC50 (CAKI-1 [5]; [16]) was greater than 100 µM. It also gave a growth at 10 µM (NCI-H522 [6]) of 24.1%, a GI50 (EKVX) of 3.45 µM and a TGI (EKVX) of 72.1 µM. For the same compound, the CC50 (EKVX; [16]) was greater than 100 µM, the growth at 10 µM (T47D) was 85.2% and the GI50 (NCI-H522 [7]) was 4.64 µM. For the same compound, the TGI (NCI-H522 [7]) was 32.5 µM, the CC50 (NCI-H522 [7]; [16]) was greater than 100 µM and the growth at 10 µM (HL-60(TB)) was 102%. For the same compound, the GI50 (SF-539) was 2.18 µM, the TGI (SF-539) was 53.7 µM and the CC50 (SF-539; [16]) was greater than 100 µM. For the same compound, the GI50 (786-0) was 8.87 µM, the TGI (786-0) was greater than 100 µM and the CC50 (786-0; [16]) was greater than 100 µM. For the same compound, the growth at 10 µM (A498) was 98.8%, the viability at 100 µM [8] was 6% and the growth at 10 µM (LOX IMVI [9]) was 44.2%. The GI50 (U-251) was 5.38 µM, the TGI (U-251) was 42.9 µM and the CC50 (U-251; [16]) was greater than 100 µM. The GI50 (RXF 393 [10]) was 6.43 µM, the TGI (RXF 393 [10]) was greater than 100 µM and the CC50 (RXF 393 [10]; [16]) was greater than 100 µM. The GI50 (KM12) was 5.26 µM, the TGI (KM12) was 49.5 µM and the CC50 (KM12; [16]) was greater than 100 µM. The TGI (PC-3) was greater than 100 µM, the CC50 (PC-3; [16]) was greater than 100 µM and the growth at 10 µM (A549) was 47.1%. For the same compound, the growth at 10 µM (SR) was 82.9%, the growth at 10 µM (HCT-116 [11]) was 53.3% and the growth at 10 µM (SF-268) was 68%. For the same compound, the growth at 10 µM (Malme-3M) was 181%, the GI50 (OVCAR-4) was 10.5 µM and the TGI (OVCAR-4) was greater than 100 µM. The CC50 (OVCAR-4; [16]) was greater than 100 µM, the GI50 (HOP-92) was 22.5 µM and the TGI (HOP-92) was greater than 100 µM. For the same compound, the CC50 (HOP-92; [16]) was greater than 100 µM, the growth at 10 µM (ACHN [12]) was 46.5% and the GI50 (OVCAR-3) was 2.34 µM. For the same compound, the TGI (OVCAR-3) was 12.5 µM, the CC50 (OVCAR-3; [16]) was greater than 100 µM and the GI50 [13] was 14.1 µM. For the same compound, the LC50 [13] was greater than 100 µM, the TGI [13] was 91.4 µM and the growth at 10 µM (OVCAR-8) was 47.5%. It also gave a growth at 10 µM (SK-MEL-5) of 66.6%, a GI50 (TK-10) of 5 µM and a TGI (TK-10) greater than 100 µM. For the same compound, the CC50 (TK-10; [16]) was greater than 100 µM, the GI50 (ACHN [14]) was 3.85 µM and the TGI (ACHN [14]) was greater than 100 µM. For the same compound, the CC50 (ACHN [14]; [16]) was greater than 100 µM and the growth at 10 µM (CAKI-1 [15]) was 87.9%.
